ChEMBL document CHEMBL1629627, “CTX-M expression and selection of ertapenem resistance in Klebsiella pneumoniae and Escherichia coli” (Antimicrob Agents Chemother, 2009)
Calls of active or inactive are those of the source. The rule behind the calls is not given here.

What was measured:
Assay type in all cases: functional, organism-based
[1] = test system: Escherichia coli; assay: Reduction of OmpC expression in Escherichia coli Wi expressing CTX-M2 at 4 times MIC concentration by SDS-PAGE analysis
[2] = test system: Escherichia coli; assay: Reduction of OmpC expression in Escherichia coli Wi expressing CTX-M3 at 4 times MIC concentration by SDS-PAGE analysis
[3] = test system: Escherichia coli; assay: Reduction of OmpC expression in Escherichia coli Wi expressing CTX-M9 at 4 times MIC concentration by SDS-PAGE analysis
[4] = test system: Escherichia coli; assay: Reduction of OmpC expression in Escherichia coli Wi expressing CTX-M15 at 4 times MIC concentration by SDS-PAGE analysis
[5] = test system: Klebsiella pneumoniae; assay: Reduction of OmpK36 expression in Klebsiella pneumoniae M expressing CTX-M2 at 4 times MIC concentration by SDS-PAGE analysis
[6] = test system: Klebsiella pneumoniae; assay: Reduction of OmpK36 expression in Klebsiella pneumoniae M expressing CTX-M3 at 4 times MIC concentration by SDS-PAGE analysis
[7] = test system: Klebsiella pneumoniae; assay: Reduction of OmpK36 expression in Klebsiella pneumoniae M expressing CTX-M9 at 4 times MIC concentration by SDS-PAGE analysis
[8] = test system: Klebsiella pneumoniae; assay: Reduction of OmpK36 expression in Klebsiella pneumoniae M expressing CTX-M15 at 4 times MIC concentration by SDS-PAGE analysis
[9] = test system: Klebsiella pneumoniae; assay: Reduction of OmpK36 expression in wild type Klebsiella pneumoniae M at 4 times MIC concentration by SDS-PAGE analysis
[10] = test system: Escherichia coli; assay: Reduction of OmpC expression in Escherichia coli Wi expressing CTX-M2 at 4 times MIC concentration by RT-PCR analysis
Procedure, shortened: (§1)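 Ertapenem-decreased-susceptibility mutants of E. coli Wi transformants were selected overnight (18 h, 37°C) on Trypticase soy agar containing ertapenem at fourfold the MIC. omp gene transcripts were quantified by real-time RT-PCR in isolates before and after selection. Calibration curves came from serially diluted cDNA of in vitro-obtained RNA standards for each gene, and copy numbers were compared using the curve slopes.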

[11] = test system: Escherichia coli; assay: Reduction of OmpC expression in Escherichia coli Wi expressing CTX-M3 at 4 times MIC concentration by RT-PCR analysis; procedure, shortened: as §1
[12] = test system: Escherichia coli; assay: Reduction of OmpC expression in Escherichia coli Wi expressing CTX-M9 at 4 times MIC concentration by RT-PCR analysis; procedure, shortened: as §1
[13] = test system: Escherichia coli; assay: Reduction of OmpC expression in Escherichia coli Wi expressing CTX-M15 at 4 times MIC concentration by RT-PCR analysis; procedure, shortened: as §1
[14] = test system: Klebsiella pneumoniae; assay: Reduction of OmpK36 expression in Klebsiella pneumoniae M expressing CTX-M2 at 4 times MIC concentration by RT-PCR analysis
Procedure, shortened: (§2)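 K. pneumoniae M strains, with or without CTX-M, were selected for 18 h at 37°C on Trypticase soy agar with ertapenem at four times the MIC. ompK35 (222-bp amplicon) and ompK36 (202-bp amplicon) transcripts were measured by real-time RT-PCR before and after selection; a 193-bp 16S rRNA amplicon was also amplified. Copy numbers were derived from the slopes of calibration curves made with serially diluted cDNA from in vitro RNA standards.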

[15] = test system: Klebsiella pneumoniae; assay: Reduction of OmpK36 expression in Klebsiella pneumoniae M expressing CTX-M3 at 4 times MIC concentration by RT-PCR analysis; procedure, shortened: as §2
[16] = test system: Klebsiella pneumoniae; assay: Reduction of OmpK36 expression in Klebsiella pneumoniae M expressing CTX-M9 at 4 times MIC concentration by RT-PCR analysis; procedure, shortened: as §2
[17] = test system: Klebsiella pneumoniae; assay: Reduction of OmpK36 expression in Klebsiella pneumoniae M expressing CTX-M15 at 4 times MIC concentration by RT-PCR analysis; procedure, shortened: as §2
[18] = test system: Klebsiella pneumoniae; assay: Reduction of OmpK36 expression in wild type Klebsiella pneumoniae M at 4 times MIC concentration by RT-PCR analysis; procedure, shortened: as §2
[19] = test system: Escherichia coli; assay: Antibacterial activity against Escherichia coli Wi expressing CTX-M2
[20] = test system: Escherichia coli; assay: Antibacterial activity against Escherichia coli Wi expressing CTX-M3
[21] = test system: Escherichia coli; assay: Antibacterial activity against Escherichia coli Wi expressing CTX-M9
[22] = test system: Escherichia coli; assay: Antibacterial activity against Escherichia coli Wi expressing CTX-M15
[23] = test system: Klebsiella pneumoniae; assay: Antibacterial activity against Klebsiella pneumoniae M expressing CTX-M2
[24] = test system: Klebsiella pneumoniae; assay: Antibacterial activity against Klebsiella pneumoniae M expressing CTX-M3
[25] = test system: Klebsiella pneumoniae; assay: Antibacterial activity against Klebsiella pneumoniae M expressing CTX-M9
[26] = test system: Klebsiella pneumoniae; assay: Antibacterial activity against Klebsiella pneumoniae M expressing CTX-M15
[27] = test system: Escherichia coli; assay: Reduction of OmpF expression in Escherichia coli Wi expressing CTX-M2 at 4 times MIC concentration by RT-PCR analysis; procedure, shortened: as §1
[28] = test system: Escherichia coli; assay: Reduction of OmpF expression in Escherichia coli Wi expressing CTX-M3 at 4 times MIC concentration by RT-PCR analysis; procedure, shortened: as §1
[29] = test system: Escherichia coli; assay: Reduction of OmpF expression in Escherichia coli Wi expressing CTX-M9 at 4 times MIC concentration by RT-PCR analysis; procedure, shortened: as §1
[30] = test system: Escherichia coli; assay: Reduction of OmpF expression in Escherichia coli Wi expressing CTX-M15 at 4 times MIC concentration by RT-PCR analysis; procedure, shortened: as §1
[31] = test system: Klebsiella pneumoniae; assay: Reduction of OmpK35 expression in Klebsiella pneumoniae M expressing CTX-M2 at 4 times MIC concentration by RT-PCR analysis; procedure, shortened: as §2
[32] = test system: Klebsiella pneumoniae; assay: Reduction of OmpK35 expression in Klebsiella pneumoniae M expressing CTX-M3 at 4 times MIC concentration by RT-PCR analysis; procedure, shortened: as §2
[33] = test system: Klebsiella pneumoniae; assay: Reduction of OmpK35 expression in Klebsiella pneumoniae M expressing CTX-M9 at 4 times MIC concentration by RT-PCR analysis; procedure, shortened: as §2
[34] = test system: Klebsiella pneumoniae; assay: Reduction of OmpK35 expression in Klebsiella pneumoniae M expressing CTX-M15 at 4 times MIC concentration by RT-PCR analysis; procedure, shortened: as §2

Structure (SMILES): C[C@@H](O)[C@H]1C(=O)N2C(C(=O)O)=C(S[C@@H]3CN[C@H](C(=O)Nc4cccc(C(=O)O)c4)C3)[C@H](C)[C@H]12
- Activity [1]: Active
- Activity [2]: Active
- Activity [3]: Active
- Activity [4]: Active
- Activity [5]: Active
- Activity [6]: Active
- Activity [7]: Active
- Activity [8]: Active
- Activity [9]: Active
- Activity [10]: Active
- Activity [11]: Active
- Activity [12]: Active
- Activity [13]: Active
- Activity [14]: Active
- Activity [15]: Active
- Activity [16]: Active
- Activity [17]: Active
- Activity [18]: Active
- Activity [19]: inactive
- Activity [20]: inactive
- Activity [21]: inactive
- Activity [22]: inactive
- Activity [23]: inactive
- Activity [24]: inactive
- Activity [25]: inactive
- Activity [26]: inactive
- Activity [27]: Active
- Activity [28]: Active
- Activity [29]: Active
- Activity [30]: Active
- Activity [31]: Active
- Activity [32]: Active
- Activity [33]: Active
- Activity [34]: Active
